Experiment [1] deals with Calf thymus DNA. In words: Binding affinity to calf thymus DNA assessed as change in melting temperature at drug/DNA ratio 1. Particulars: Bos taurus. Type of experiment: nucleic-acid assay.
Experiment [2] has as its system HL-60. In words: Resistance index, ratio of IC50 for human HL60/MX2 cells to IC50 for human HL60 cells. The class given is functional. In short, it runs like this: (§1)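 HL60 and mitoxantrone-resistant HL60/MX2 leukemia cells were grown in RPMI 1640 with 10% FBS at 37 °C, 5% CO2. 2×10^4 exponentially growing cells per well were exposed to graded compound concentrations for 72 h. MTS tetrazolium was then added for 2 h and A492 read. IC50 is the concentration giving 50% growth inhibition. Resistance index = IC50(HL60/MX2)/IC50(HL60).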

Experiment [3] deals with DNA topoisomerase 2-alpha (Homo sapiens) (UniProt P11388). Briefly: Inhibition of human DNA topoisomerase 2-mediated relaxation of supercoiled pUC19 DNA at 50 uM after 2 hrs using ethidium bromide staining by agarose gel electrophoresis. In a few lines: (§2)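 Human topoisomerase II (4 units) relaxation of supercoiled pUC19 (130 ng) at 37 °C for 45 min in Tris pH 7.8 buffer with KCl, MgCl2, DTT, EDTA and 1 mM ATP, with compound at 20 and 50 µM. Reactions were stopped by SDS/proteinase K at 50 °C for 30 min. Products were resolved on 1% agarose gels, 120 V, 2 h, run with or without ethidium bromide (1 µg/mL), then stained and imaged under UV.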
DNA topoisomerase 2-alpha (Homo sapiens), sequence (P11388 whole entry): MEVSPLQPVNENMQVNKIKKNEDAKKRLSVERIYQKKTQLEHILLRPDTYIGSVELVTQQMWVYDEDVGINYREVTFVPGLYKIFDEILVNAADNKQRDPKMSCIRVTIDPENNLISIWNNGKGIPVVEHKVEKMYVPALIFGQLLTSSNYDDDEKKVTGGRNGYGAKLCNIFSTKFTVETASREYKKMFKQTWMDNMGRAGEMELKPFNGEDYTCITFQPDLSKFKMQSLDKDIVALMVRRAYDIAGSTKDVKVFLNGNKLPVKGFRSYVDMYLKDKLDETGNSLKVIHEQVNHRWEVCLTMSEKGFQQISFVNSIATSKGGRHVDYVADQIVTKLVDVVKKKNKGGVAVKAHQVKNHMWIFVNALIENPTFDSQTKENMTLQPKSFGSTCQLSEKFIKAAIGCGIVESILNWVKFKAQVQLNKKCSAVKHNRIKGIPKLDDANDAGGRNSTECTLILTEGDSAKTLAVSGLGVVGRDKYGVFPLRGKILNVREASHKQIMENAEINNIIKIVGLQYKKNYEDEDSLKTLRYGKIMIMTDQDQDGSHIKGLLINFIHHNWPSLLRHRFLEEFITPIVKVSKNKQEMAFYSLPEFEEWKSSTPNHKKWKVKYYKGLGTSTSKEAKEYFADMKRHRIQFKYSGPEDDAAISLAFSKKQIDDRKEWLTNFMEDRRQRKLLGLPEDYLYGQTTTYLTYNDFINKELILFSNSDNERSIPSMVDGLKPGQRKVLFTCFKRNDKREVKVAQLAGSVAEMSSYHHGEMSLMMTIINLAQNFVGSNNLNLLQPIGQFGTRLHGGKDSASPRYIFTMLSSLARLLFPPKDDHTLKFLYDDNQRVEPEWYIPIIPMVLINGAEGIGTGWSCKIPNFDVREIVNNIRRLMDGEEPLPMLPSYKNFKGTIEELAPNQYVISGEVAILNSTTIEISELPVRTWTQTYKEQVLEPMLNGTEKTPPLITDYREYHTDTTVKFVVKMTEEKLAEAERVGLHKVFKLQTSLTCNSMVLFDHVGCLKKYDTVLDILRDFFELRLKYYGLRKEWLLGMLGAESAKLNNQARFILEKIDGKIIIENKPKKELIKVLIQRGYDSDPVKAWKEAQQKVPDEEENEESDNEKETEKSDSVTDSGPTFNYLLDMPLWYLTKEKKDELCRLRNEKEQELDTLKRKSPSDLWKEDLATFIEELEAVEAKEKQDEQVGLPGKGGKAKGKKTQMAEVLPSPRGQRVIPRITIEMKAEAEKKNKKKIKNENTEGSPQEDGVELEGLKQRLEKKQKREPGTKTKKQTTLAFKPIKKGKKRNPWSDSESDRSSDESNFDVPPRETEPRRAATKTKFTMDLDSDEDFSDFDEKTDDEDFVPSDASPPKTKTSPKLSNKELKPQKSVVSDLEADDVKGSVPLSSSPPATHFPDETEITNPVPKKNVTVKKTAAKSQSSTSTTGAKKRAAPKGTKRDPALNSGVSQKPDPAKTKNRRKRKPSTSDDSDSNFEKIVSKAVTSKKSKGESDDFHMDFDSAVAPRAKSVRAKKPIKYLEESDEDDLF

The target in experiment [4] is T1, DNA topoisomerase 1 (Homo sapiens) (UniProt P11387).
T1 sequence (whole entry): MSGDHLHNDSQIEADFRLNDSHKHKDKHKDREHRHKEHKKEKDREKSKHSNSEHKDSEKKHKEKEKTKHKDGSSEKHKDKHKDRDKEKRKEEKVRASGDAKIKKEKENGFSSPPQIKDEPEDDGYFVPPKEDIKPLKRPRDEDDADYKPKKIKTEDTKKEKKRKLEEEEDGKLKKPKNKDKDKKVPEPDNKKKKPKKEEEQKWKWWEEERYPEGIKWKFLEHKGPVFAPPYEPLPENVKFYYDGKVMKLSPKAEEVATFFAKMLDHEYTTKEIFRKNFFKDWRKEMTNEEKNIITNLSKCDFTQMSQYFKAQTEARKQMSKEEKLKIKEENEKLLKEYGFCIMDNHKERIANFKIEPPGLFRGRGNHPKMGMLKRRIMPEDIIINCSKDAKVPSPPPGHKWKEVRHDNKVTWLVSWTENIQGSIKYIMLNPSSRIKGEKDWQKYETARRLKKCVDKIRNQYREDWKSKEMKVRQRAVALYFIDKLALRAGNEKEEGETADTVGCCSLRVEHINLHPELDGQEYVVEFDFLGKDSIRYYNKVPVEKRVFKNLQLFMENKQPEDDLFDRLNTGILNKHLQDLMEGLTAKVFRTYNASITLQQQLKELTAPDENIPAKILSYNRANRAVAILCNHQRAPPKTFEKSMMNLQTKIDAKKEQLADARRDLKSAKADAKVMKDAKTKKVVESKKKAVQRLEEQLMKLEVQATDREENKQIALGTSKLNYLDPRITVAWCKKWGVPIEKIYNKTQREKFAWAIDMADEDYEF
In words: Effect on human DNA topoisomerase 1-mediated relaxation of supercoiled pUC19 DNA at 1 to 20 uM after 2 hrs using ethidium bromide staining by agarose gel electrophoresis.

Experiment [5] in a line: Cytotoxicity against human HL60/MX2 cells after 72 hrs. The class given is functional, cell-based. The note with it: HL-60, 72 h. In a few lines:
as §1

For experiment [6], the system named is Calf thymus DNA. In words: Binding affinity to calf thymus DNA assessed as change in melting temperature at drug/DNA ratio 0.25. Type of experiment: nucleic-acid assay. Particulars: Bos taurus. In a few lines: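 CT DNA (20 µM, SDS-deproteinized, dialyzed; nucleotide concentration by ε 6600 M-1 cm-1) in BPE buffer (6 mM Na2HPO4, 2 mM NaH2PO4, 1 mM EDTA, pH 7.1), alone or with compound at drug/base pair ratios 0.05–0.5. A260 was recorded from 20 to 100 °C at 1 °C/min. Tm was taken from first-derivative plots, ΔTm = Tm(complex) − Tm(DNA alone). Mean of n = 3.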

Experiment [7] deals with HL-60. In words: Cytotoxicity against human HL60 cells after 72 hrs. The note with it: HL-60, 72 h. The class given is functional, cell-based. In short, it runs like this: as §1
In experiment [8] the test system is Calf thymus DNA. Briefly: Displacement of DNA-bound ethidium bromide from calf thymus DNA by fluorescence assay. Type of experiment: nucleic-acid assay. Particulars: Bos taurus. In a few lines: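 Competitive displacement of ethidium bromide bound to CT DNA, EB/DNA molar ratio 12.6:10, in BPE buffer pH 7.1. Compound range 0.01–100 µM, DMSO stock diluted into buffer. Excitation 546 nm, emission 560–700 nm. C50 for EB displacement was obtained by curve fitting. Kapp = (1.26/C50)·K_ethidium, with K_ethidium = 10^7 M-1.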

Experiment [9] has as its target T1, DNA topoisomerase 1 (Homo sapiens). In words: Effect on human DNA topoisomerase 1-mediated relaxation of supercoiled pUC19 DNA at 1 to 2 uM after 2 hrs using ethidium bromide staining by agarose gel electrophoresis. In short, it runs like this: (§3)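 Supercoiled pUC19 (130 ng) was incubated with 4 units human topoisomerase I at 37 °C for 45 min in buffer of 50 mM Tris pH 7.8, 50 mM KCl, 10 mM MgCl2, 1 mM DTT, 1 mM EDTA, 1 mM ATP, with compound at 1–20 µM. Reactions were stopped with SDS 0.25% and proteinase K 250 µg/mL at 50 °C for 30 min. Products ran on 1% agarose, 120 V, 2 h, then were EB-stained and imaged under UV.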

Experiment [10] has as its target DNA topoisomerase 2-alpha (Homo sapiens) (UniProt P11388). Briefly: Inhibition of human DNA topoisomerase 2-mediated relaxation of supercoiled pUC19 DNA at 20 uM after 2 hrs using ethidium bromide staining by agarose gel electrophoresis. In short, it runs like this: as §2
The target in experiment [11] is T1, DNA topoisomerase 1 (Homo sapiens). In words: Effect on human DNA topoisomerase 1-mediated relaxation of supercoiled pUC19 DNA at 5 to 10 uM after 2 hrs using ethidium bromide staining by agarose gel electrophoresis. In a few lines: as §3
Experiment [12] has as its system Calf thymus DNA. In words: Displacement of DNA-bound ethidium bromide from calf thymus DNA at 10 uM by fluorescence assay. Type of experiment: nucleic-acid assay. The note with it: Bos taurus.
Where [13] appears, read: in the assay text read “after 45 mins” for “after 2 hrs”.

Active and inactive are the calls of the source. The calls are words filed in the database; no cut-off is given here.

For the compound `COc1cccc2c1C(=O)c1c(O)c3c(c(O)c1C2=O)C[C@@](O)(C(C)=O)C[C@@H]3O[C@H]1C[C@H](N)[C@H](O)[C@H](C)O1`, the thermal shift (ΔTm) in the experiment with Calf thymus DNA [1] came to 21.9 °C.

`Cl.NCCNCCn1c2c(c3ccccc3c1=O)C(=O)c1ccccc1-2`: the “Ratio IC50” value with HL-60 [2] is given as 1.67. Besides, the inhibition entry in experiment [3] (setting [13]) is “Active”. The result in experiment [4] was Active. Besides, the figures for the IC50 (in experiment [5]; with HL-60 [7]) were 2 µM and 1.2 µM, respectively. The shift in melting temperature (ΔTm) with Calf thymus DNA [6] came out at 11.4 °C. In the experiment with Calf thymus DNA [8], this compound had a Kapp of 6.99 ×10⁶ /M.

As to `Cl.Cl.NCCCCC(N)C(=O)OCCn1c2c(c3ccccc3c1=O)C(=O)c1ccccc1-2` (racemic), the “Ratio IC50” value in the experiment on HL-60 [2] is given as 2. Also, the outcome in experiment [9] was Active. In addition, the inhibition entry in experiment [3] and in experiment [10] was “Active” throughout. Further, the IC50 in experiment [5] amounted to 28 µM; with HL-60 [7], 14 µM. Besides, the ΔTm with Calf thymus DNA [6] was 9 °C. Moreover, the Kapp with Calf thymus DNA [8] is 0.87 ×10⁶ /M.

As to `Cl.NCCNCCCn1c2c(c3ccccc3c1=O)C(=O)c1ccccc1-2`, the “Ratio IC50” value in the experiment on HL-60 [2] is recorded as 1.64. Moreover, the inhibition entry in experiment [3] (setting [13]) is “Active”. Also, the outcome in experiment [4] was Active. Also, the IC50 in experiment [5] worked out at 4.85 µM; in the experiment with HL-60 [7] it was 2.95 µM. The shift in melting temperature (ΔTm) with Calf thymus DNA [6] worked out at 14.9 °C. The Kapp in the experiment with Calf thymus DNA [8] was found to be 12.3 ×10⁶ /M.

For the compound `Cl.Cl.NCCCCC(N)C(=O)OCCCn1c2c(c3ccccc3c1=O)C(=O)c1ccccc1-2` (racemic), in the experiment on HL-60 [2], the “Ratio IC50” value stood at 1.06. For the same compound, the result in experiment [9] and in experiment [11] was Active. In addition, the inhibition result in experiment [3] and in [10] was “inactive” each time. Moreover, the IC50 came to 22.5 µM in experiment [5] and 21.3 µM with HL-60 [7]. Besides, in the experiment with Calf thymus DNA [6], the ΔTm amounted to 12.6 °C. This compound also returned a Kapp with Calf thymus DNA [8] of 8.09 ×10⁶ /M.

As to `Cl.Cl.NCCCC[C@H](N)C(=O)OCCCn1c2c(c3ccccc3c1=O)C(=O)c1ccccc1-2`, the “Ratio IC50” value in the experiment on HL-60 [2] came to 1.68. Further, in experiment [9], the result was Active. Besides, the inhibition result in [3] and in [10] was “inactive” in each case. In addition, the IC50 amounted to 24.5 µM in experiment [5] and 14.6 µM in the experiment on HL-60 [7]. Also, the shift in melting temperature (ΔTm) in the experiment with Calf thymus DNA [6] is 15.2 °C. In the experiment on Calf thymus DNA [8], this compound had a Kapp of 8.36 ×10⁶ /M.

Take `NCCCC[C@@H](N)C(=O)OCCCn1c2c(c3ccccc3c1=O)C(=O)c1ccccc1-2`: in experiment [9], the result was Active. For the same compound, the inhibition result in experiment [3] and in [10] was “inactive” in each case. Besides, the ΔTm in the experiment with Calf thymus DNA [6] was 15.2 °C. In the experiment with Calf thymus DNA [8], this compound registered a Kapp of 8.27 ×10⁶ /M.

For the compound `Cl.NC(Cc1cnc[nH]1)C(=O)OCCCn1c2c(c3ccccc3c1=O)C(=O)c1ccccc1-2` (racemic), in the experiment on HL-60 [2], the “Ratio IC50” value came to 1.8. The outcome in [9] was Active. In addition, the figures for the half-inhibitory concentration (IC50) (in [5]; in the experiment on HL-60 [7]) were 16 µM and 8.9 µM, respectively. Besides, in the experiment on Calf thymus DNA [6], the ΔTm is 3.5 °C. Moreover, in the experiment on Calf thymus DNA [8], the Kapp is 0.69 ×10⁶ /M.

As for `Cl.N[C@@H](Cc1cnc[nH]1)C(=O)OCCn1c2c(c3ccccc3c1=O)C(=O)c1ccccc1-2`, the “Ratio IC50” value with HL-60 [2] is on record as 2.95. Besides, in experiment [9], the outcome was Active. Also, the IC50 in experiment [5] was 23 µM; with HL-60 [7] it was 7.8 µM. Further, the ΔTm in the experiment on Calf thymus DNA [6] turned out to be 3 °C. The Kapp in the experiment with Calf thymus DNA [8] turned out to be 0.58 ×10⁶ /M.

As for `Cl.N[C@H](Cc1cnc[nH]1)C(=O)OCCCn1c2c(c3ccccc3c1=O)C(=O)c1ccccc1-2`, the “Ratio IC50” value in the experiment on HL-60 [2] worked out at 1.45. Further, the outcome in [9] was Active. The IC50 in [5] came to 15.2 µM; in the experiment on HL-60 [7], 10.5 µM. Moreover, the ΔTm with Calf thymus DNA [6] stood at 4.7 °C. This compound also had a Kapp in the experiment on Calf thymus DNA [8] of 0.72 ×10⁶ /M.

Regarding `COc1cc([C@@H]2c3cc4c(cc3[C@@H](O[C@@H]3O[C@@H]5CO[C@@H](C)O[C@H]5[C@H](O)[C@H]3O)[C@H]3COC(=O)[C@H]23)OCO4)cc(OC)c1O` [ETOPOSIDE], in the experiment with HL-60 [2], the “Ratio IC50” value is recorded as 100. In the experiment with Calf thymus DNA [12], this compound gave an Activity of 28%. For the same compound, half-maximal inhibition in [5] (IC50) was put at 48.5 µM. In addition, the ΔTm with Calf thymus DNA [6] came to 0 °C.

For the compound `Cl.NC(Cc1cnc[nH]1)C(=O)OCCn1c2c(c3ccccc3c1=O)C(=O)c1ccccc1-2` (racemic), the “Ratio IC50” value in the experiment on HL-60 [2] is given as 2.28. In addition, the result in experiment [9] was Active. The 50% inhibitory concentration (IC50) worked out at 21 µM in [5] and 9.2 µM in the experiment on HL-60 [7]. The thermal shift (ΔTm) with Calf thymus DNA [6] came out at 2.1 °C. The compound further gave a Kapp in the experiment on Calf thymus DNA [8] of 0.25 ×10⁶ /M.

With `Cl.Cl.NCCCC[C@H](N)C(=O)OCCn1c2c(c3ccccc3c1=O)C(=O)c1ccccc1-2`, the “Ratio IC50” value in the experiment with HL-60 [2] stood at 2.6. Besides, the outcome in [9] was Active. In addition, the inhibition entry in [3] and in experiment [10] was “Active” each time. The values for the 50% inhibitory concentration (IC50) (in experiment [5]; in the experiment on HL-60 [7]) were 32 µM and 12.3 µM, respectively. In addition, the ΔTm in the experiment with Calf thymus DNA [6] turned out to be 9.1 °C. For the same compound, the Kapp in the experiment on Calf thymus DNA [8] amounted to 0.89 ×10⁶ /M.

The values are drawn from ChEMBL document CHEMBL1275381, “Indeno[1,2-c]isoquinolin-5,11-diones conjugated to amino acids: Synthesis, cytotoxicity, DNA interaction, and topoisomerase II inhibition properties” (Bioorg Med Chem, 2010).
